# Measurements reported in ChEMBL document CHEMBL1147117, “Novel synthetic antimicrobial peptides against Streptococcus mutans” (2007).
# Where a SMILES comes first, the peptide text is derived from it.
# How the values were obtained:
# Format in all cases: functional
# [1] = test system: Streptococcus mutans; experiment: Antibacterial activity against Streptococcus mutans after 16 to 20 hrs
# How it was run: (§1)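 Broth microdilution in TH broth or Veillonella medium. Overnight cultures grown to OD600 0.75 to 0.8 were diluted to 1 x 10^5 CFU/ml. Peptide was serially diluted 1:2 from 500 or 512 µg/ml down to 1.95 or 2 µg/ml, with a methanol solvent control. Incubation was 16 to 20 h at 37°C, anaerobic, without shaking. MIC was read visually as the last clear well. Run in triplicate.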
# [2] = test system: Streptococcus mitis; experiment: Antibacterial activity against Streptococcus mitis ATCC 903 after 16 to 20 hrs; how it was run: as §1
# [3] = test system: Streptococcus gordonii; experiment: Antibacterial activity against Streptococcus gordonii Challis DL1 after 16 to 20 hrs; how it was run: as §1
# [4] = test system: Lacticaseibacillus casei; experiment: Antibacterial activity against Lactobacillus casei ATCC 4646 after 16 to 20 hrs; how it was run: as §1
# [5] = test system: Veillonella atypica; experiment: Antibacterial activity against Veillonella atypica PK1910 after 16 to 20 hrs; how it was run: as §1
# [6] = test system: Streptococcus sanguinis; experiment: Antibacterial activity against Streptococcus sanguinis NY101 after 16 to 20 hrs; how it was run: as §1
# [7] = test system: Streptococcus mutans; experiment: Bactericidal activity against Streptococcus mutans UA159 assessed as time required to kill 3 log10 of recoverable CFU/ml at 25 ug/ml relative to untreated control
# How it was run: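 Time-kill assay. Overnight UA159 cultures were diluted in medium to 0.5 x 10^6 to 1 x 10^6 CFU/ml and exposed to 25 µg/ml peptide. At each time point a 10-µl aliquot was diluted 1:50 into growth medium and plated on TH agar; whole 1-ml samples were plated when survivors were below 3,000 CFU/ml. TC is the time for survivors to fall 3 log10 below untreated CFU/ml. Repeated 3 to 5 times.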
MIC [1] [µg/mL],Molecule,further results
125,Cl.N=C(N)NCCC[C@H](NC(=O)[C@H](CCCNC(=N)N)NC(=O)[C@@H](N)CCCNC(=N)N)C(=O)N[C@@H](CCCCN)C(=O)N[C@@H](Cc1c[nH]c2ccccc12)C(=O)N[C@@H](Cc1c[nH]c2ccccc12)C(=O)N[C@@H](CCCCN)C(=O)O (H-RRRKWWK-OH),
16,H-AKRLLKVLKRF-NH2,
> 125,H-AQAAHQAAHAAHQF-NH2,
> 125,H-AQAAKQAAKAAKQF-NH2,
> 250,H-ATHLLHALQRF-NH2,
125,H-FHYFWHWFHRF-NH2,
8,H-FKKFWKWFRRF-NH2,MIC [2]: 32 µg/mL; MIC [3]: 32 µg/mL; MIC [4]: 32 µg/mL; MIC [5]: 16 µg/mL; MIC [6]: 32 µg/mL
16,H-FKKFWKWFRRFGGGRWRRLLKKLHHLLH-NH2,
4,H-FKKFWKWFRRFGGGRWRWRWF-NH2,MIC [2]: 64 µg/mL; MIC [3]: 32 µg/mL; MIC [4]: 8 µg/mL; MIC [5]: 8 µg/mL; MIC [6]: 16 µg/mL
24,H-FKTFLKWLHRF-NH2,
16,H-FKTFLQWLHRF-NH2,
24,H-IKQLLHFFQRF-NH2,MIC [2]: 64 µg/mL; MIC [3]: 32 µg/mL; MIC [4]: 32 µg/mL; MIC [5]: 64 µg/mL; MIC [6]: 64 µg/mL
16,H-IKQLLHFFQRFGGGRWRRLLKKLHHLLH-NH2,
4,H-IKQLLHFFQRFGGGRWRWRWF-NH2,MIC [2]: 64 µg/mL; MIC [3]: 32 µg/mL; MIC [4]: 16 µg/mL; MIC [5]: 8 µg/mL; MIC [6]: 16 µg/mL
32,H-IKTLLHFFQRF-NH2,
> 250,H-KLAENVKEILR-NH2,
> 125,H-KLAQKVKRVLR-OH,
31.2,H-KLFKRWKHLFR-OH,
8,H-KLKKLLKHLHHLLH-NH2,
8,H-KLKKLLKKLKKLLK-OH,
8,H-KLKKLLKRWRRWWR-OH,
> 250,H-KLLQTFKQIFR-OH,
> 125,H-KLLQTFNQIFR-OH,
> 250,H-KLVEQLKEIFR-OH,
> 125,H-KLVQQLKNIFR-OH,

MIC [1] [µg/mL],Molecule,further results
8,H-LKLLKKLLKLLKKF-NH2,
32,H-LKQFVHFIHRF-NH2,
24,H-LKQFVKFIHRF-NH2,
8,H-LKRFLKWFKRF-NH2,MIC [2]: 64 µg/mL; MIC [3]: 32 µg/mL; MIC [4]: 16 µg/mL; MIC [5]: 32 µg/mL; MIC [6]: 16 µg/mL
4,H-LKRFLKWFKRFGGGRWRWRWF-NH2,MIC [2]: 64 µg/mL; MIC [3]: 64 µg/mL; MIC [4]: 16 µg/mL; MIC [5]: 8 µg/mL; MIC [6]: 16 µg/mL
8,H-LQLLKQLLKLLKQF-NH2,
125,H-LYHFLHWFQRF-NH2,
> 250,H-RALHEAKEALK-OH,
> 125,H-RALKRIKHVLK-OH,
> 250,H-RILKELKNLFK-OH,
31.2,H-RLLKRFKHLFK-OH,
31.2,H-RRRFWWR-OH,
250,H-RRRKWWK-OH,
125,H-RRRRWWK-OH,
16,H-RRRRWWW-OH,
4,H-RRRWWWF-NH2,MIC [2]: 32 µg/mL; MIC [3]: 32 µg/mL; MIC [4]: 16 µg/mL; MIC [5]: 64 µg/mL; MIC [6]: 16 µg/mL; Time [7]: 220 min
32,H-RRRWWWFASASARRRWWWF-NH2,Time [7]: 480 min
16,H-RRRWWWFGGGRRRWWWF-NH2,Time [7]: 270 min
32,H-RRRWWWFPSGSPRRRWWWF-NH2,Time [7]: 420 min
16,H-RRRWWWFRRRWWWF-NH2,Time [7]: 60 min
31.2,H-RRRWWWK-OH,
32,H-RRRWWWR-OH,
500,H-RRWKRRK-OH,
4,H-RRWWRRF-NH2,
125,H-RRWWRRK-OH,

MIC [1] [µg/mL],Molecule,further results
16,H-RRWWRRW-OH,
> 125,H-RVLNQVKQILK-OH,
> 250,H-RVLQEIKQILK-OH,
125,H-RWRKRWK-OH,
8,H-RWRRLLKKLHHLLH-NH2,MIC [2]: 32 µg/mL; MIC [3]: 16 µg/mL; MIC [4]: 16 µg/mL; MIC [5]: 4 µg/mL; MIC [6]: 16 µg/mL
4,H-RWRRLLKKLHHLLHGGGFKKFWKWFRRF-NH2,MIC [2]: 32 µg/mL; MIC [3]: 16 µg/mL; MIC [4]: 8 µg/mL; MIC [5]: 8 µg/mL; MIC [6]: 16 µg/mL
16,H-RWRRLLKKLHHLLHGGGIKQLLHFFQRF-NH2,
8,H-RWRRWWRHFHHFFH-NH2,
125,H-RWRWRWF-NH2,MIC [2]: 32 µg/mL; MIC [3]: 32 µg/mL; MIC [4]: 32 µg/mL; MIC [5]: 64 µg/mL; MIC [6]: 32 µg/mL; Time [7]: 220 min
16,H-RWRWRWFASASARWRWRWF-NH2,Time [7]: 45 min
4,H-RWRWRWFGGGFKKFWKWFRRF-NH2,MIC [2]: 64 µg/mL; MIC [3]: 16 µg/mL; MIC [4]: 8 µg/mL; MIC [5]: 8 µg/mL; MIC [6]: 8 µg/mL
8,H-RWRWRWFGGGIKQLLHFFQWRF-NH2,
8,H-RWRWRWFGGGLKRFLKWFKRF-NH2,MIC [2]: 64 µg/mL; MIC [3]: 32 µg/mL; MIC [4]: 8 µg/mL; MIC [5]: 16 µg/mL; MIC [6]: 16 µg/mL
16,H-RWRWRWFGGGRWRWRWF-NH2,Time [7]: 90 min
32,H-RWRWRWFPSGSPRWRWRWF-NH2,Time [7]: 270 min
16,H-RWRWRWFRWRWRWF-NH2,Time [7]: 50 min
32,H-RWRWRWK-OH,
32,H-RWRWRWR-OH,
> 125,H-TILQSLKNIFK-OH,
16,H-VKKLAKLVRRF-NH2,
> 250,H-VKNLAELVHRF-NH2,
32,H-VKQLLKIFNRF-NH2,
31.2,H-VKTLLHIFQRF-NH2,
> 125,H-YLFQTWQHLFR-OH,
> 125,H-YLLTEFQHLFK-OH,
